Source: PubChem (several laboratories)
In the library only some 0.72% were active in any assay of this set; here they are far more common.
Arbovirus inh: blocks arbovirus infection. arbovirus infection cell-based antiviral screen. inhibition, % at 10 µM. actives 0.37% (n = 200,000). AID 1251; in the data active means inhibition above about 30%
TNAP inh hiacc: TNAP (human) inhibition, high acceptor. inhibition, % at 20 µM. P05186. actives 0.03% (n = 200,000). purified TNAP, CDP-star luminescence, 1 M DEA;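 active means over 50% inhibition of tissue-nonspecific alkaline phosphatase at 20 µM in the single-dose screen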;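 further: plate controls were DMSO wells for no effect and EDTA-quenched wells as full inhibition for full effect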
Target sequence (P05186 whole entry, looked up): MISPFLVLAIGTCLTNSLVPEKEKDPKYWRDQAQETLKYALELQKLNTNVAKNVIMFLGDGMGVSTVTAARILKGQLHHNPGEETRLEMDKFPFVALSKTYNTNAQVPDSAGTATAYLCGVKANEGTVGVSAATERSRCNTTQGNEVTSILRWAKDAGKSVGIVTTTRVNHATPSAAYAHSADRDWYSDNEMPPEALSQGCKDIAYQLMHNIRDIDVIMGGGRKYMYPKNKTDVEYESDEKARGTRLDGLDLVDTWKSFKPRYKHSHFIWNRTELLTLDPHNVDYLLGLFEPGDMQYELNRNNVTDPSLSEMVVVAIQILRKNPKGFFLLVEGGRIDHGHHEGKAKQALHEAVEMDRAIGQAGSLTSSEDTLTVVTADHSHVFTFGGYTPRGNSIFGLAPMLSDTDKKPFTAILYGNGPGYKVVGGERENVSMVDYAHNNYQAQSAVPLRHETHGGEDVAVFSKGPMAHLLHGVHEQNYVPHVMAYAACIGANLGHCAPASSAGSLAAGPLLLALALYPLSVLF
TNAP act hiacc: TNAP (human) activation, high acceptor. activation factor at 20 µM. P05186. AID 1136. 200,000 tested, under 10 active. purified TNAP, CDP-star luminescence, 1 M DEA, 30 min; stronger effect = higher value; 0 = EDTA background, 1 = DMSO-only activity;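 active means activation factor at least 2 at 20 µM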
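Measured by: Luminescent substrate turnover signal | Test system: Human TNAP | Input: TNAP 1/800 final | Dosing: 20 µM single point | Schedule: 30 min, room temperature | Controls: EDTA wells as negative control, DMSO wells as positive control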
TNAP inh noacc: TNAP (human) inhibition, acceptor-free conditions. purified TNAP, CDP-star luminescence, 30 min. inhibition, % at 20 µM. actives 0.26% (n = 200,000). AID 1012;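 active means tissue-nonspecific alkaline phosphatase inhibition above about 50% at 20 µM in the single-dose screen, limit read from the data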;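 further: 0% = DMSO negative control and 100% = EDTA positive control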
PKD1 inh: inhibitors of human PKD1 kinase; Q15139; PKD1 kinase fluorescence polarization assay; inhibition, % (test concentration not listed); actives 0.056% (n = 200,000); AID 797; in the data active means inhibition above about 50%
* hit, by the source's call.

SMILES	Arbovirus inh	TNAP inh hiacc	TNAP act hiacc	TNAP inh noacc	PKD1 inh
CC(Oc1ncnc2ccccc12)C(=O)Nc1cccc(S(=O)(=O)N2CCOCC2)c1 (stereo not given)	1.7	-1.8	1	-5.7	1.7
C=CCSc1nnc(NC(=O)CSc2nc3ccccc3o2)s1	36.4*	0.2	1	2.1	-3.5
CCOC(=O)C1(Cc2cccc(OC)c2)CCN(Cc2ccccc2OC)CC1	11.3	-8.3	1.1	-6.1	-2.6
O=C(/C=C/c1ccco1)Nc1sc2c(c1C(=O)O)CCC2	73.4*	0.8	1	-6.3	-5.3
CCCCN(C)C(=O)c1nc2ccccn2c1CN1CCSCC1	-4.7	-7.7	1.1	-10.6	-3.7
COC(=O)c1c(NC(=O)CN2C(=O)NC3(CCc4ccccc4C3)C2=O)sc2c1CCCCC2 (stereo not given)	-8.3	-0.6	1	-7.2	-6.1
Cc1cc(C)c2c(N=CN(C)C)c(C(=O)N3CCN(c4ncccn4)CC3)sc2n1	15.8	-5.2	1.1	7.6	-7.7
O=Cc1ccc(OCc2ccccn2)cc1	34.1*	-0.4	1	-6.6	8.9
CCOc1cccc2sc(Cl)nc12	-0.1	0.0	1	-0.2	3.5
COCCSc1nnc(NC(=O)C2CCCCC2)s1	31.7*	-7.4	1.1	-12.0	-0.7
CCOC(=O)c1cnc(SCc2nc(N)nc(Nc3ccc(C)cc3)n2)nc1N	44.4*	0.5	1	-5.3	-3.9
O=C(Nc1c(-c2ccccc2)nc2ccccn12)c1ccco1	25.1	-1.6	1	-5.8	-5.2
Cc1cccc(Sc2nc(-c3ccccc3)ncc2C(=O)O)c1	32.4*	-5.3	1.1	-2.4	-4.2
COc1ccc(Nc2nc(N)nc(CSc3n[nH]c(-c4ccccc4)n3)n2)cc1	2.4	-4.5	1	81.2*	-8.4
CCc1ccc(-n2cccc2/C=C2/C(=N)N3C(=NC2=O)SN=C3S(C)(=O)=O)cc1	17.4	3.1	1	-0.9	-6.2
CCOCCCNC(=O)CSc1nc2nc(C)c(Cc3ccccc3)c(C)n2n1	7.1	3.6	1	-2.5	-1.5
Cc1cccc2nc(COc3ccc(Cl)c4cccnc34)cn12	-0.8	-0.8	1	3.4	6.8
Clc1cccc(N2CCN(Cc3nc(-c4ccccc4)no3)CC2)c1	32.7*	-2.3	1	-18.0	-8.3
COc1cc2ccccc2cc1C(=O)NC(=S)Nc1cc(C(=O)O)ccc1C	42.4*	2.1	1	-2.5	-6.5
COc1ccc2c(c1)c1nc3ccccc3nc1n2Cc1ccc(OC)c(OC)c1	33.0*	5.3	0.9	-7.3	-1.1
COC(=O)CSc1ccc(S(=O)(=O)N2CCCCCC2)cc1[N+](=O)[O-]	3.0	4.0	1	-8.0	6.4
CN(C(=O)Nc1ccc(Cl)cc1Cl)[C@H]1c2cc(Br)ccc2OC[C@H]1CO	15.3	-1.4	1	-4.3	6.0
Cc1c(NC(=O)c2c(N)sc3c2CCCC3)c(=O)n(-c2ccccc2)n1C	0.7	3.4	1	-3.7	2.1
O=[N+]([O-])c1ccc(Oc2ccc(/C=N/O)cc2)nc1	-1.2	-3.7	1	-2.5	-7.3
Cc1ccc(C(=O)n2nc(-n3cccc3)c3c(C)cc(C)nc32)cc1	-6.7	0.4	1	58.0*	-2.5
SMILES	Arbovirus inh	TNAP inh hiacc	TNAP act hiacc	TNAP inh noacc	PKD1 inh
COC(=O)c1sccc1NC(=O)CSc1ccccc1NS(=O)(=O)c1ccc(Br)cc1	31.7*	-5.0	1.1	5.1	1.6
NS(=O)(=O)c1ccc(CCNC(=O)CNS(=O)(=O)c2cccc(Br)c2)cc1	-0.7	12.5	0.9	76.5*	-9.3
Cc1[nH]c(=O)[nH]c(=O)c1S(=O)(=O)NCCc1ccc(S(N)(=O)=O)cc1	6.3	-4.5	1	-0.5	-1.9
O=C(CCc1ccccc1)NC(=S)NCc1ccco1	0.3	-4.1	1	-3.5	-1.4
O=C(N/N=C/C=C\c1ccccc1[N+](=O)[O-])c1ccccn1	-3.6	2.1	1	-72.5	-18.0
CC1(C)C/C(=N\NC(=S)Nc2ccccc2F)c2cc(O)ccc2O1	13.6	10.5	0.9	-5.3	1.0
CC(C)CCOc1ccc(/C=C2\CCn3c2nc2cc(C(=O)O)ccc2c3=O)cc1	37.8*	-2.8	1	-0.4	-3.2
CCOC(=O)c1ccc(NC(=O)Cn2nnc(-c3ccccc3)n2)cc1	38.6*	1.8	1	-13.1	0.2
CC[n+]1ccc(/C=C/c2ccc(N(C)C)cc2)c2ccccc21	-25.1	54.2*	0.5	52.5*	-4.0
C=CCN(CC=C)S(=O)(=O)c1ccc2nc(NC(=O)C3CCCO3)sc2c1 (stereo not given)	-15.9	-0.7	1	-19.8	-10.7
Cc1n[nH]c(C)c1S(=O)(=O)N1CCC(C(=O)O)CC1	3.0	0.1	1	47.8	14.6
COc1ccccc1N1CCN(S(=O)(=O)c2ccccc2)CC1	-4.9	5.2	0.9	-3.9	-3.1
CCc1[nH]nc2c1C(C1C=CCCC1)C(C#N)=C(N)O2 (stereo not given)	-15.1	-4.9	1	70.0*	1.4
COc1ccccc1C(=O)Nc1ccc2c(c1)nc1n2CCSC1	-9.9	2.4	1	67.6*	-9.6
Cc1ccc(-c2csc(NC(=O)C3CC=CCC3C(=O)O)c2C(=O)OC(C)C)cc1 (stereo not given)	46.9*	-5.4	1.1	-10.8	-1.2
COc1ccc(-c2nc(SC)n(C(=O)c3ccco3)n2)cc1	-0.3	-6.6	1.1	51.7*	3.9
COc1ccccc1-c1nnc(SCc2ccccn2)n1C	7.6	-8.6	1.1	-9.8	-0.7
CCn1c(SCC(=O)Nc2sc3c(c2C#N)CCCC3)nnc1-c1ccncc1	-2.1	77.1*	0.2	58.0*	-6.8
O=C1c2ccccc2C(=O)N1c1n[nH]c(CCc2ccccc2)n1	-9.7	-0.2	1	57.2*	1.6
Nc1nc(CSc2n[nH]c(-c3ccccc3)n2)nc(Nc2ccccc2)n1	1.1	3.1	1	89.9*	3.2
CC(C)c1ccc(-c2csc(NC(=O)c3cccs3)c2C(=O)O)cc1	41.4*	-4.2	1	-17.9	1.0
O=C(CCS(=O)(=O)c1cccc2nsnc12)NCc1ccccc1Cl	7.2	-2.5	1	-1.7	-7.3
Cc1ccc2[nH]c(=O)c(COC(=O)c3cccs3)cc2c1	0.7	-0.7	1	-6.5	-11.1
CN(c1ccccc1)S(=O)(=O)c1cccc(C(=O)NCCc2ccc(O)c(O)c2)c1	-5.9	12.8	0.9	50.7*	4.3
O=C(c1n[nH]c2c1CCCC2)n1ccnc1	1.0	-1.8	1	69.6*	-2.7
CCOC(=O)CSc1nc2c(sc(=S)n2-c2ccccc2)c(=O)[nH]1	22.4	0.2	1	2.7	-3.8
O=C(NCCOCc1ccccc1)C(c1ccccc1)c1ccccc1	1.4	-3.1	1	-9.0	-3.4
